Converted amounts (≈) assume the structure as drawn.
Columns and labels:
Assay type in all cases: functional
Pseudomonas aeruginosa [1] = assay: Antimicrobial activity against Pseudomonas aeruginosa isolate 164CD harboring beta-lactamase AmpDh3 Ile67Thr mutant obtained from patient with non-cystic fibrosis by agar dilution method
Pseudomonas aeruginosa [2] = assay: Antimicrobial activity against Pseudomonas aeruginosa isolate PA367 obtained from patient with cystic fibrosis by agar dilution method
Pseudomonas aeruginosa [3] = assay: Antimicrobial activity against Pseudomonas aeruginosa isolate PA113 harboring beta-lactamase AmpDh3 Ala219Thr mutant obtained from patient with cystic fibrosis by agar dilution method
Pseudomonas aeruginosa [4] = assay: Antimicrobial activity against Pseudomonas aeruginosa isolate GB61 harboring beta-lactamase AmpD1 Gly148Ala mutant obtained from patient with non-cystic fibrosis by Etest
Pseudomonas aeruginosa [5] = assay: Antimicrobial activity against Pseudomonas aeruginosa isolate PA367 obtained from patient with cystic fibrosis harboring beta-lactamase AmpDh3 Asp137Gly, Ala219Thr mutant by disk diffusion method
Outline: (§1)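 Each ampD homolog gene, from PAO1 or the clinical isolate, was tested in a plasmid model system. An AmpD-deficient E. coli strain (JRG582) carrying an inducible genetic system was complemented with the gene. Read-out was the ceftazidime inhibition zone diameter in mm; lack of complementation gives a ceftazidime-resistant phenotype.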

Pseudomonas aeruginosa [6] = assay: Antimicrobial activity against Pseudomonas aeruginosa isolate 164CD obtained from patient with non-cystic fibrosis by agar dilution method
Pseudomonas aeruginosa [7] = assay: Antimicrobial activity against Pseudomonas aeruginosa isolate TX291 harboring beta-lactamase AmpD1 11-nt deletion at nt 5064907 and frameshift mutation obtained from patient with non-cystic fibrosis by agar dilution method
Pseudomonas aeruginosa [8] = assay: Antimicrobial activity against Pseudomonas aeruginosa isolate GB61 obtained from patient with non-cystic fibrosis by broth microdilution method
Pseudomonas aeruginosa [9] = assay: Antimicrobial activity against Pseudomonas aeruginosa isolate PA22 obtained from patient with cystic fibrosis harboring beta-lactamase AmpDh3 Asp137Gly, Ala219Thr mutant by disk diffusion method; outline: as §1
Pseudomonas aeruginosa [10] = assay: Antimicrobial activity against Pseudomonas aeruginosa isolate TX291 harboring beta-lactamase AmpDh3 Ala208Val mutant obtained from patient with non-cystic fibrosis by agar dilution method
Pseudomonas aeruginosa [11] = assay: Antimicrobial activity against Pseudomonas aeruginosa PAO1 expressing beta-lactamase AmpD1 by disk diffusion method; outline: as §1
Pseudomonas aeruginosa [12] = assay: Antimicrobial activity against Pseudomonas aeruginosa isolate GB57 harboring beta-lactamase AmpD1 Val10Ile mutant obtained from patient with non-cystic fibrosis by Etest
Pseudomonas aeruginosa [13] = assay: Antimicrobial activity against Pseudomonas aeruginosa isolate PA24 obtained from patient with cystic fibrosis harboring beta-lactamase AmpDh3 Ala219Thr mutant by disk diffusion method; outline: as §1
Pseudomonas aeruginosa [14] = assay: Antimicrobial activity against Pseudomonas aeruginosa PAO1 expressing beta-lactamase AmpDh2 by disk diffusion method; outline: as §1
Pseudomonas aeruginosa [15] = assay: Antimicrobial activity against Pseudomonas aeruginosa isolate GB57 obtained from patient with non-cystic fibrosis by broth microdilution method
Pseudomonas aeruginosa [16] = assay: Antimicrobial activity against Pseudomonas aeruginosa isolate TX292 harboring beta-lactamase AmpD1 11-nt deletion at nt 5064907 and frameshift mutation obtained from patient with non-cystic fibrosis by agar dilution method
Pseudomonas aeruginosa [17] = assay: Antimicrobial activity against Pseudomonas aeruginosa isolate PA113 obtained from patient with cystic fibrosis by agar dilution method
Pseudomonas aeruginosa [18] = assay: Antimicrobial activity against Pseudomonas aeruginosa isolate PA24 obtained from patient with cystic fibrosis by agar dilution method
Pseudomonas aeruginosa [19] = assay: Antimicrobial activity against Pseudomonas aeruginosa isolate PA367 obtained from patient with cystic fibrosis harboring beta-lactamase AmpD1 Gly148ala and Asp183Tyr mutant by disk diffusion method; outline: as §1
Pseudomonas aeruginosa [20] = assay: Antimicrobial activity against Pseudomonas aeruginosa PAO1 by agar dilution method
Pseudomonas aeruginosa [21] = assay: Antimicrobial activity against Pseudomonas aeruginosa isolate TX292 obtained from patient with non-cystic fibrosis by agar dilution method
Pseudomonas aeruginosa [22] = assay: Antimicrobial activity against Pseudomonas aeruginosa isolate PA22 obtained from patient with cystic fibrosis harboring beta-lactamase AmpD1 Gly148ala and Asp183Tyr mutant by disk diffusion method; outline: as §1
Pseudomonas aeruginosa [23] = assay: Antimicrobial activity against Pseudomonas aeruginosa isolate 164CD harboring beta-lactamase AmpD1 Leu32Pro, Gly46Ser, Gly148Ala mutant obtained from patient with non-cystic fibrosis by agar dilution method
Pseudomonas aeruginosa [24] = assay: Antimicrobial activity against Pseudomonas aeruginosa isolate PA24 obtained from patient with cystic fibrosis harboring beta-lactamase AmpD1 12-nt deletion at nucleotide 5064908 and deletion of codons 144-147 by disk diffusion method; outline: as §1
Pseudomonas aeruginosa [25] = assay: Antimicrobial activity against Pseudomonas aeruginosa PAO1 expressing beta-lactamase AmpDh3 by disk diffusion method; outline: as §1
Pseudomonas aeruginosa [26] = assay: Antimicrobial activity against Pseudomonas aeruginosa isolate PA113 harboring beta-lactamase AmpD1 Gly148Ala, Asp183Tyr mutant obtained from patient with cystic fibrosis by agar dilution method
Pseudomonas aeruginosa [27] = assay: Antimicrobial activity against Pseudomonas aeruginosa isolate PA22 obtained from patient with cystic fibrosis by agar dilution method
Pseudomonas aeruginosa [28] = assay: Antimicrobial activity against Pseudomonas aeruginosa isolate TX291 obtained from patient with non-cystic fibrosis by agar dilution method
Pseudomonas aeruginosa [29] = assay: Antimicrobial activity against Pseudomonas aeruginosa isolate 164CD obtained from patient with non-cystic fibrosis by Etest
Pseudomonas aeruginosa [30] = assay: Antimicrobial activity against Pseudomonas aeruginosa isolate GB61 obtained from patient with non-cystic fibrosis by Etest
Pseudomonas aeruginosa [31] = assay: Antimicrobial activity against Pseudomonas aeruginosa isolate GB57 obtained from patient with non-cystic fibrosis by Etest
Pseudomonas aeruginosa [32] = assay: Antimicrobial activity against Pseudomonas aeruginosa isolate PA24 obtained from patient with cystic fibrosis by agar dilution method in presence of beta-lactamase inhibitor Tazobactam
Pseudomonas aeruginosa [33] = assay: Antimicrobial activity against Pseudomonas aeruginosa isolate GB57 obtained from patient with non-cystic fibrosis by Etest in presence of beta-lactamase inhibitor Tazobactam
Pseudomonas aeruginosa [34] = assay: Antimicrobial activity against Pseudomonas aeruginosa isolate PA22 obtained from patient with cystic fibrosis by agar dilution method in presence of beta-lactamase inhibitor Tazobactam
Pseudomonas aeruginosa [35] = assay: Antimicrobial activity against Pseudomonas aeruginosa PAO1 by agar dilution method in presence of beta-lactamase inhibitor Tazobactam
Pseudomonas aeruginosa [36] = assay: Antimicrobial activity against Pseudomonas aeruginosa isolate 164CD obtained from patient with non-cystic fibrosis by Etest in presence of beta-lactamase inhibitor Tazobactam
Pseudomonas aeruginosa [37] = assay: Antimicrobial activity against Pseudomonas aeruginosa PAO1 by Etest
Pseudomonas aeruginosa [38] = assay: Antimicrobial activity against Pseudomonas aeruginosa isolate PA113 obtained from patient with cystic fibrosis by agar dilution method in presence of beta-lactamase inhibitor Tazobactam
Pseudomonas aeruginosa [39] = assay: Antimicrobial activity against Pseudomonas aeruginosa isolate TX291 obtained from patient with non-cystic fibrosis by Etest in presence of beta-lactamase inhibitor Tazobactam
Pseudomonas aeruginosa [40] = assay: Antimicrobial activity against Pseudomonas aeruginosa isolate GB61 obtained from patient with non-cystic fibrosis by Etest in presence of beta-lactamase inhibitor Tazobactam
Pseudomonas aeruginosa [41] = assay: Antimicrobial activity against Pseudomonas aeruginosa isolate PA367 obtained from patient with cystic fibrosis by agar dilution method in presence of beta-lactamase inhibitor Tazobactam
Pseudomonas aeruginosa [42] = assay: Antimicrobial activity against Pseudomonas aeruginosa isolate TX292 obtained from patient with non-cystic fibrosis by Etest in presence of beta-lactamase inhibitor Tazobactam

SMILES	MIC (Pseudomonas aeruginosa [2]) [µg/mL]	MIC (Pseudomonas aeruginosa [6]) [µg/mL]	MIC (Pseudomonas aeruginosa [17]) [µg/mL]	MIC (Pseudomonas aeruginosa [18]) [µg/mL]	MIC (Pseudomonas aeruginosa [20]) [µg/mL]	MIC (Pseudomonas aeruginosa [21]) [µg/mL]	MIC (Pseudomonas aeruginosa [27]) [µg/mL]	MIC (Pseudomonas aeruginosa [28]) [µg/mL]	MIC (Pseudomonas aeruginosa [29]) [µg/mL]	MIC (Pseudomonas aeruginosa [30]) [µg/mL]	MIC (Pseudomonas aeruginosa [31]) [µg/mL]	also measured
CC(C)(O/N=C(\C(=O)N[C@@H]1C(=O)N2C(C(=O)[O-])=C(C[n+]3ccccc3)CS[C@H]12)c1csc(N)n1)C(=O)O [CEFTAZIDIME]	32 (≈ 58.5 µM)	128 (≈ 234 µM)	32 (≈ 58.5 µM)	128 (≈ 234 µM)	1 (≈ 1.83 µM)	32 (≈ 58.5 µM)	16 (≈ 29.3 µM)	32 (≈ 58.5 µM)				diameter of the inhibition zone (DIZ) (Pseudomonas aeruginosa [1]): 10 mm; diameter of the inhibition zone (DIZ) (Pseudomonas aeruginosa [3]): 9 mm; diameter of the inhibition zone (DIZ) (Pseudomonas aeruginosa [4]): 12 mm; diameter of the inhibition zone (DIZ) (Pseudomonas aeruginosa [5]): 10 mm; diameter of the inhibition zone (DIZ) (Pseudomonas aeruginosa [7]): 11 mm; MIC (Pseudomonas aeruginosa [8]): 128 µg/mL (≈ 234 µM); diameter of the inhibition zone (DIZ) (Pseudomonas aeruginosa [9]): 10 mm; diameter of the inhibition zone (DIZ) (Pseudomonas aeruginosa [10]): 8 mm; diameter of the inhibition zone (DIZ) (Pseudomonas aeruginosa [11]): 17 mm; diameter of the inhibition zone (DIZ) (Pseudomonas aeruginosa [12]): 10 mm; diameter of the inhibition zone (DIZ) (Pseudomonas aeruginosa [13]): 9 mm; diameter of the inhibition zone (DIZ) (Pseudomonas aeruginosa [14]): 6 mm; MIC (Pseudomonas aeruginosa [15]): > 128 µg/mL; diameter of the inhibition zone (DIZ) (Pseudomonas aeruginosa [16]): 11 mm; diameter of the inhibition zone (DIZ) (Pseudomonas aeruginosa [19]): 8 mm; diameter of the inhibition zone (DIZ) (Pseudomonas aeruginosa [22]): 8 mm; diameter of the inhibition zone (DIZ) (Pseudomonas aeruginosa [23]): 8 mm; diameter of the inhibition zone (DIZ) (Pseudomonas aeruginosa [24]): 6 mm; diameter of the inhibition zone (DIZ) (Pseudomonas aeruginosa [25]): 18 mm; diameter of the inhibition zone (DIZ) (Pseudomonas aeruginosa [26]): 8 mm
C[C@H]1[C@H](NC(=O)/C(=N\OC(C)(C)C(=O)O)c2csc(N)n2)C(=O)N1S(=O)(=O)O [AZTREONAM]	4 (≈ 9.19 µM)		16 (≈ 36.7 µM)	128 (≈ 294 µM)	4 (≈ 9.19 µM)	64 (≈ 147 µM)	4 (≈ 9.19 µM)	64 (≈ 147 µM)	> 256	48 (≈ 110 µM)	> 256	
CO/N=C(\C(=O)N[C@@H]1C(=O)N2C(C(=O)[O-])=C(C[N+]3(C)CCCC3)CS[C@H]12)c1csc(N)n1 [CEFEPIME]	16 (≈ 33.3 µM)		16 (≈ 33.3 µM)	64 (≈ 133 µM)	1 (≈ 2.08 µM)	32 (≈ 66.6 µM)	16 (≈ 33.3 µM)	32 (≈ 66.6 µM)	> 256	32 (≈ 66.6 µM)	> 256	
CCN1CCN(C(=O)N[C@@H](C(=O)N[C@@H]2C(=O)N3[C@@H]2SC(C)(C)[C@@H]3C(=O)O)c2ccccc2)C(=O)C1=O [PIPERACILLIN]	64 (≈ 124 µM)	> 1020	128 (≈ 247 µM)	256 (≈ 495 µM)		256 (≈ 495 µM)	128 (≈ 247 µM)	256 (≈ 495 µM)		> 256	> 256	MIC (Pseudomonas aeruginosa [32]): 128 µg/mL; MIC (Pseudomonas aeruginosa [33]): > 256 µg/mL; MIC (Pseudomonas aeruginosa [34]): 64 µg/mL; MIC (Pseudomonas aeruginosa [35]): 4 µg/mL; MIC (Pseudomonas aeruginosa [36]): > 256 µg/mL; MIC (Pseudomonas aeruginosa [37]): 4 µg/mL (≈ 7.73 µM); MIC (Pseudomonas aeruginosa [38]): 64 µg/mL; MIC (Pseudomonas aeruginosa [39]): > 256 µg/mL; MIC (Pseudomonas aeruginosa [40]): > 256 µg/mL; MIC (Pseudomonas aeruginosa [41]): 64 µg/mL; MIC (Pseudomonas aeruginosa [42]): > 256 µg/mL

Source: ChEMBL document CHEMBL1671636, “Role of ampD homologs in overproduction of AmpC in clinical isolates of Pseudomonas aeruginosa” (2008)
